# Measurements from publication PMC8230583 (Polymer Chemistry, 2021).
# Test: Critical aggregation concentration by Nile Red fluorimetry
# Type: physicochemical
# Conditions: ratio of CAC in water to CAC in 150 mM NaCl
# Outline: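 Each compound was dissolved in water or 0.15 M NaCl with mild shaking or sonication, and stocks were equilibrated overnight at room temperature. Diluted samples (pH 4.0–5.5) were equilibrated ≥3 h at room temperature. Nile Red was added from a 1 mg ml−1 acetone stock and samples equilibrated 30 min more. Emission (575–740 nm, excitation 550 nm) was recorded to follow the shift of the Nile Red maximum.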
substance,measurement,value
FDFF,"CAC in the presence of salt, times lower than in pure water",1.2 times
